For assay [1], the target named is Induced myeloid leukemia cell differentiation protein Mcl-1 (Homo sapiens, UniProt Q07820). The assay is described as follows: Displacement of FAM-Bid peptide from human Mcl-1 after 30 mins by competitive fluorescence polarization assay. The procedure, abridged:
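Serial compound dilutions added with 0.01% Triton X-100; polarization read after 30 min. Controls were protein plus peptide, and peptide alone. Ki calculated with an FP-specific competitive binding equation.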
Background: In fluorescence polarisation assays a small probe gives low polarisation when free and higher when bound to something large.

Assay [2] has as its target Apoptosis regulator Bcl-2 (Homo sapiens, UniProt P10415). The assay is described as follows: Displacement of FAM-Bid peptide from human recombinant Bcl2 after 30 mins by competitive fluorescence polarization assay. The procedure, abridged: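 Bcl-2 (40 nM) preincubated with 10 nM FAM-Bid peptide (Kd 8 nM) in 100 mM potassium phosphate pH 7.5, bovine gamma globulin, 0.02% sodium azide. Serial compound dilutions added in 0.01% Triton X-100; polarization read after 30 min. Controls were protein plus peptide, and peptide alone. Ki derived from an equation developed for FP assays.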

The test system of another assay is K562. In words: Cytotoxicity in human K562 cells overexpressing Mcl-1 after 48 hrs by MTT assay. The class given is functional, cell-based. As to conditions: K562, 48 h. On the technique in general: Formazan colour is commonly taken as a measure of viable cells.
In the next assay the test system is HL-60. In words: Cytotoxicity in human HL60 cells overexpressing Bcl-2 after 48 hrs by MTT assay. In kind it is functional, cell-based. As to conditions: HL-60, 48 h.
A further assay concerns MCF7. In words: Cytotoxicity in human MCF7 cells overexpressing Mcl-1after 48 hrs by MTT assay. The class given is functional, cell-based. Conditions: MCF7, 48 h.

Sequence of Apoptosis regulator Bcl-2 (P10415 whole entry): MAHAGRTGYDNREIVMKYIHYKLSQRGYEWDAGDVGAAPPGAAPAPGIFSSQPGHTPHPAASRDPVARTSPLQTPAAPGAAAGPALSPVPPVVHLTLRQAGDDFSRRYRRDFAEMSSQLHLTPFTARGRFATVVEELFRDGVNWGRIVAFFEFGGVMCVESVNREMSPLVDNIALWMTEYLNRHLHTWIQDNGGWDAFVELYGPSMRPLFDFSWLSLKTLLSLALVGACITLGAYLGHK
Sequence of Induced myeloid leukemia cell differentiation protein Mcl-1 (Q07820 whole entry): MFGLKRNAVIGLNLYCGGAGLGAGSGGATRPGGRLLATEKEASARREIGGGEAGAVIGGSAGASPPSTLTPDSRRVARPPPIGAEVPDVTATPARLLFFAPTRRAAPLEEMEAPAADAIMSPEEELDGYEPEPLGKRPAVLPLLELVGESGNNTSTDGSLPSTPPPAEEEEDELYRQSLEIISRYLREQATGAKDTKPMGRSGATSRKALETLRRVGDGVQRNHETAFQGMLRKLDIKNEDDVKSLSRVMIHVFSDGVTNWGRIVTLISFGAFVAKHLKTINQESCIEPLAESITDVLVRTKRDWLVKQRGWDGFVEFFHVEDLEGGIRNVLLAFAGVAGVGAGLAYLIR

One may read the Ki as a dissociation constant, usually derived from enzyme kinetics or from competition with a known ligand. Consider `Cc1ccc(Oc2ccc3c4c(cccc24)C2=NC(=O)C(C#N)=C23)cc1`, for which the Ki in assay [1] worked out at 174 nM; in assay [2], 445 nM.
Consider `N#CC1=C2C(=NC1=O)c1cccc3c(Oc4ccc(-c5ccccc5)cc4)ccc2c13`, for which the Ki in assay [2] was determined as 308 nM.
Usually IC50 stands for the concentration that inhibits the measured activity by half. Higher therefore signals a need for much substance. `COc1ccc(Oc2ccc3c4c(cccc24)C2=NC(=O)C(C#N)=C23)cc1`: the values for the IC50 in the assay with K562, in the assay on HL-60 and in the assay with MCF7 were 4700 nM, 1900 nM and 5100 nM, respectively. In addition, the Ki was determined as 122 nM in assay [1] and 304 nM in assay [2].
For the compound `CC(C)c1ccc(Oc2ccc3c4c(cccc24)C2=NC(=O)C(C#N)=C23)cc1`, the Ki in assay [2] amounted to 232 nM.
With `Cc1cccc(Oc2ccc3c4c(cccc24)C2=NC(=O)C(C#N)=C23)c1`, the inhibition constant Ki in assay [1] was determined as 445 nM; in assay [2], 6030 nM.
The corresponding values for `Cc1ccccc1Oc1ccc2c3c(cccc13)C1=NC(=O)C(C#N)=C12` are 213 nM and 1430 nM.
With `COc1ccccc1Oc1ccc2c3c(cccc13)C1=NC(=O)C(C#N)=C12`, the figures for the Ki in assay [1] and in assay [2] were 149 nM and 886 nM, respectively.
Take `COc1cccc(Oc2ccc3c4c(cccc24)C2=NC(=O)C(C#N)=C23)c1`: the IC50 in the assay on K562 is 8300 nM; with HL-60 it was more than 50000 nM; with MCF7 it was 6400 nM. Besides, the Ki in assay [1] was found to be 375 nM; in assay [2], 16600 nM.
Regarding `CCC(C)c1ccc(Oc2ccc3c4c(cccc24)C2=NC(=O)C(C#N)=C23)cc1` (stereo not drawn), the results for the IC50 in the assay with K562, in the assay on HL-60 and with MCF7 were 50 nM, 40 nM and 20 nM, respectively.

The record behind these values is ChEMBL document CHEMBL1821721, “Probing the difference between BH3 groove of Mcl-1 and Bcl-2 protein: Implications for dual inhibitors design” (Eur J Med Chem, 2011).
